Results taken from publication PMC5701662 (Bioorganic & medicinal chemistry letters, 2017).
Entries after “also recorded” stand apart in the source; their conditions may differ.

Experiments:
SMN2 expression [1] = assay: SMN2-luciferase reporter assay; type: cell-based; conditions: for activity in the luciferase reporter assay (in words): SAR statements in the text
How it was run: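 Reporter cells carrying the SMN2-luciferase construct were exposed to test compound at 0.1–50 μM, with DMSO (0.1%) controls. Luciferase signal gave dose-response curves, from which EC50 and percent maximum increase in SMN2 expression were taken. Values are mean ± S.E.M.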

aqueous solubility = type: physicochemical
[2] = stability in mouse microsomes; type: in vitro ADME
[3] = test system: SMN1-luciferase construct; assay: SMN1-luciferase construct expression; type: cell-based
[4] = test system: SMN-luciferase reporter transcripts; assay: qRT-PCR analysis of SMN-luciferase reporter transcripts; type: cell-based; conditions: 24 hours required for full activation
SMNΔ7 mice = assay: preliminary efficacy study in SMNΔ7 mice; type: in vivo, mouse; conditions: 20 mg/kg i.p. once daily from PND 2, compared to vehicle
SMN2 expression [5] = conditions: hit compounds from high-throughput screening; cited from earlier work

Compound	activity in the luciferase reporter assay (in words) (SMN2 expression [1])	EC50 (SMN2 expression [1])	also measured
COc1ccc2c(c1OC)C(c1cc(Br)ccc1F)CC(=O)N2 (centres unmarked) [5a]	complete loss of activity	–	–
COc1cc2c(c(OC)c1)C(c1cc(Br)ccc1F)CC(=O)N2 (centres unmarked) [5b]	complete loss of activity	–	–
COc1cc2c(c(OC)c1OC)C(c1ccccc1F)CC(=O)N2 (centres unmarked) [5c]	complete loss in activity	> 50 µM	–
COc1cc2c(c(OC)c1OC)C(c1cccc(Br)c1)CC(=O)N2 (centres unmarked) [5d]	complete loss in activity	> 50 µM	–
COc1cc2c(c(OC)c1OC)C(c1cc(F)ccc1F)CC(=O)N2 (centres unmarked) [5f]	not active	> 50 µM	–
COc1cc2c(c(OC)c1OC)C(c1cc(C#N)ccc1F)CC(=O)N2 (centres unmarked) [5g]	not active	> 50 µM	–
COc1cc2c(c(OC)c1OC)C(c1cc([N+](=O)[O-])ccc1F)CC(=O)N2 (centres unmarked) [5h]	not active	> 50 µM	–
COc1cc2c(c(OC)c1OC)C(c1cc(C(N)=O)ccc1F)CC(=O)N2 (centres unmarked) [5i]	not active	> 50 µM	–
COc1cc2c(c(OC)c1OC)C(c1cccc(Cl)c1Cl)CC(=O)N2 (centres unmarked) [5j]	inactive	> 50 µM	–
COc1cc2c(c(OC)c1OC)C(c1ccc(Cl)cc1Cl)CC(=O)N2 (centres unmarked) [5k]	inactive	> 50 µM	–
COc1cc2c(c(OC)c1OC)C(c1ccc(F)c(F)c1)CC(=O)N2 (centres unmarked) [5l]	inactive	> 50 µM	–
COc1cc2c(c(OC)c1OC)C(c1ccc(Cl)c(Cl)c1)CC(=O)N2 (centres unmarked) [5m]	inactive	> 50 µM	–
COc1cc2c(c(OC)c1OC)C(c1cc(Br)ccc1F)CC(=O)N2C (centres unmarked) [6a]	inactive	–	–
COc1cc2c(c(OC)c1OC)C(c1cc(Br)ccc1F)C(C)C(=O)N2 (centres unmarked) [6b]	inactive	–	–
COc1cc2c(c(OC)c1OC)C(c1cc(Cl)ccc1F)NC(=O)N2 (centres unmarked) [9a]	improved potency and efficacy; also recorded: very promising activity	–	SMN-luciferase protein expression from the SMN2-luciferase construct (SMN2 expression [1]; secondary characterisation): increased SMN-luciferase protein expression; aqueous solubility (in words) (aqueous solubility): improved aqueous solubility; stability in mouse microsomes (in words) [2]: promising stability; SMN-luciferase protein expression from the SMN1-luciferase construct [3]: increased SMN-luciferase protein expression; amount of exon 7 included transcripts [4]: corresponding increase; amount of total SMN-luciferase reporter transcripts [4]: increased; ability to right themselves (SMNΔ7 mice): increase in the ability to right themselves
COc1cc2c(c(OC)c1OC)C(c1ccccc1F)N(C)C(=O)N2 (centres unmarked) [9b]	less active; also recorded: partial, but not a complete, loss in activity	10 µM	Emax (SMN2 expression [1]; read-out: percent maximum increase in SMN2 expression): 100%
CCCN1C(=O)Nc2cc(OC)c(OC)c(OC)c2C1c1cccc(Cl)c1 (centres unmarked) [9c]	inactive; also recorded: partial, but not a complete, loss in activity	–	–
COc1cc2c(c(OC)c1OC)C(c1cccc(F)c1)NC(=O)N2 (centres unmarked) [9d]	retained some activity	–	–
COc1cc2c(c(OC)c1OC)C(c1ccc(F)cc1)NC(=O)N2 (centres unmarked) [9e]	retained some activity	–	–

Compound	activity in the luciferase reporter assay (in words) (SMN2 expression [1])	EC50 (SMN2 expression [1])	also measured
COc1cc2c(c(OC)c1OC)C(c1ccccc1Cl)NC(=O)N2 (centres unmarked) [9f]	–	> 50 µM	–
COc1cc2c(c(OC)c1OC)C(c1ccc(Cl)cc1)NC(=O)N2 (centres unmarked) [9g]	retained some activity	–	–
COc1ccccc1C1NC(=O)Nc2cc(OC)c(OC)c(OC)c21 (centres unmarked) [9h]	–	> 50 µM	–
COc1ccc(C2NC(=O)Nc3cc(OC)c(OC)c(OC)c32)cc1 (centres unmarked) [9j]	–	> 50 µM	–
COc1cc2c(c(OC)c1OC)C(c1cc(-c3ccccc3)ccc1F)NC(=O)N2 (centres unmarked) [9l]	inactive	> 50 µM	–
COc1cc2c(c(OC)c1OC)C(c1cc(C#N)ccc1F)NC(=O)N2 (centres unmarked) [9m]	inactive	> 50 µM	–
COc1cc2c(c(OC)c1OC)C(c1cc(F)ccc1F)NC(=O)N2 (centres unmarked) [9n]	less active	–	–
COc1ccc(F)c(C2NC(=O)Nc3cc(OC)c(OC)c(OC)c32)c1 (centres unmarked) [9o]	inactive	> 50 µM	–
COc1cc2c(c(OC)c1OC)C(c1ccc(Cl)cc1F)NC(=O)N2 (centres unmarked) [9p]	tolerated	–	–
COc1cc(Cl)ccc1C1NC(=O)Nc2cc(OC)c(OC)c(OC)c21 (centres unmarked) [9q]	activity was restored	–	–
COc1ccc(Cl)cc1C1NC(=O)Nc2cc(OC)c(OC)c(OC)c21 (centres unmarked) [9r]	activity was restored	–	–
CC(C)c1cc(C(=O)Nc2ccc(F)c(Cl)c2)no1 [compound 1]	–	–	increase in expression of SMN2 (SMN2 expression [5]): 2 fold
COc1cc2c(c(OC)c1OC)C(c1cc(Br)ccc1F)CC(=O)N2 (centres unmarked) [compound 2]	–	–	increase in expression of SMN2 (SMN2 expression [5]): 2 fold
COc1cc2[nH]c(=O)nc(-c3cc(Cl)ccc3F)c2c(OC)c1OC [compound 13]	inactive	–	–
COc1cc2c(c(OC)c1OC)C(c1cc(Cl)ccc1F)=NCC(=O)N2 [compound 14]	retained potency similar to the lead 2, although its efficacy was reduced	–	–
COc1cc2c(c(OC)c1OC)C(c1cc(Cl)ccc1F)OC(=O)N2 (centres unmarked) [compound 16]	encouraging activity	–	–
COc1cc2c(c(OC)c1OC)C(c1cc(Cl)ccc1F)OCC(=O)N2 (centres unmarked) [compound 19]	improved potency and efficacy	–	aqueous solubility (in words) (aqueous solubility): improved aqueous solubility; stability in mouse microsomes (in words) [2]: poor
COc1cc2c(c(OC)c1OC)C(c1cc(Cl)ccc1F)OCC(=O)N2C (centres unmarked) [compound 21]	not tolerated	–	–
COc1cc2c(c(OC)c1OC)C(C)(c1cc(Cl)ccc1F)OCC(=O)N2 (centres unmarked) [compound 23]	not tolerated	–	–
